ChEMBL document CHEMBL1123422, “1-Ethyl-7-[3-[(ethylamino)methyl]-1-pyrrolidinyl]-6,8-difluoro-1,4- dihydro-4-oxo-3-quinoline-carboxylic acid. New quinolone antibacterial with potent gram-positive activity” (1986)
≈ marks a conversion by molar mass, not a printed value.

Key:
Escherichia coli [1] = experiment: (§1) Compound was tested for inhibition of the gram-negative organism Escherichia coli vogel; format: functional
In short: (§2)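 MICs read in standard microdilution (microtitration) format against a panel of 10 bacterial organisms; values in µg/mL.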

Enterobacter cloacae = experiment: Compound was tested for inhibition of the gram-negative organism […] HA 2646; format: functional
[2] = biological target: DNA gyrase (Escherichia coli) (UniProt P0AES6+P0AES4); experiment: Inhibition of DNA gyrase of Escherichia coli H560 cells
In short: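 DNA gyrase purified from Escherichia coli H560 cells. Cleavage assay: drug-gyrase-DNA complex denatured, converting closed circular DNA to linear DNA. Linear DNA resolved by gel electrophoresis and stained with ethidium bromide. Value is the minimum drug concentration (µg/mL) giving linear DNA at an intensity relative to oxolinic acid at 10 µg/mL. Aqueous drug stocks made up in 0.1 N NaOH or KOH.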

Klebsiella pneumoniae [3] = experiment: (§3) Compound was tested for inhibition of the gram-negative organism Klebsiella pneumoniae MGH-2; format: functional; in short: as §2
Mus musculus [4] = experiment: Compound was evaluated for protective dose against the Escherichia coli vogel lethal infection following peroral administration in mouse; format: functional; conditions: po, read-out: PD50
In short: (§4)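 Acute lethal systemic infection in female Charles River CD-1 mice (18–22 g), challenged intraperitoneally with an estimated 100 median lethal dose in 5% hog gastric mucin. Single doses in a twofold rising series were given with the challenge, sc as aqueous solution or po by gavage in 5% gum acacia. PD50 (mg/kg) was estimated by log probit from survival of eight mice per dose.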

Mus musculus [5] = experiment: Compound was evaluated for protective dose against the Escherichia coli vogel lethal infection following sc administration in mouse; format: functional; conditions: read-out: PD50; in short: as §4
Mus musculus [6] = experiment: Compound was evaluated for protective dose against the […] UC-76 lethal infection following po administration in mouse; format: functional; conditions: read-out: PD50; in short: as §4
Mus musculus [7] = experiment: Compound was evaluated for protective dose against the […] UC-76 lethal infection following sc administration in mouse; format: functional; conditions: read-out: PD50; in short: as §4
Mus musculus [8] = experiment: Compound was evaluated for protective dose against the Streptococcus pneumoniae SV-1 lethal infection following po administration; format: functional; conditions: read-out: PD50
In short: (§5)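 Female Charles River CD-1 mice (18–22 g) were challenged intraperitoneally with an estimated 100 median lethal dose in tryptic soy broth. Single doses, in a twofold rising series, were given at the same time as challenge: subcutaneously as aqueous solution, or orally by gavage in 5% gum acacia. Survival in groups of eight mice per dose gave PD50 (mg/kg) by log probit.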

Pseudomonas aeruginosa [9] = experiment: (§6) Compound was tested for inhibition of the gram-negative organism Pseudomonas aeruginosa UI-18; format: functional; in short: as §2
Providencia rettgeri [10] = experiment: (§7) Compound was tested for inhibition of the gram-negative organism Providencia rettgeri H1771; format: functional; in short: as §2
Enterococcus faecalis [11] = experiment: (§8) Compound was tested for inhibition of the […] organism Streptococcus faecalis MGH-2; format: functional; in short: as §2
Streptococcus pyogenes [12] = experiment: (§9) Compound was tested for inhibition of the […] organism Streptococcus pyogenes C203.; format: functional; in short: as §2
Staphylococcus aureus [13] = experiment: (§10) Compound was tested for inhibition of the […] organism […] UC-76.; format: functional; in short: as §2
Mus musculus [14] = experiment: Compound was evaluated for protective dose against Streptococcus pneumoniae SV-1 lethal infection following sc administration; format: functional; conditions: read-out: PD50; in short: as §5
Escherichia coli [15] = experiment: (§11) Compound was tested for inhibition of the gram-negative organism Escherichia coli H560; format: functional; in short: as §2
Staphylococcus aureus [16] = experiment: (§12) Compound was tested for inhibition of the […] organism […] H228.; format: functional; in short: as §2
Streptococcus pneumoniae [17] = experiment: (§13) Compound was tested for inhibition of the […] organism Streptococcus pneumoniae SV-1; format: functional; in short: as §2
Escherichia coli [18] = experiment: as §11; format: functional; remark: listed apart in the source
Escherichia coli [19] = experiment: Compound was tested for inhibition of target enzyme DNA gyrase obtained from Escherichia coli H560 cells; format: functional
In short: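 Gyrase isolated from E. coli H560 cells. Drug-gyrase-DNA complex denatured, and closed circular DNA converted to linear DNA. Linear DNA resolved by gel electrophoresis and stained with ethidium bromide. Value is the minimum drug concentration (µg/mL) giving linear DNA at an intensity relative to oxolinic acid at 10 µg/mL. Aqueous drug stocks made in 0.1 N NaOH or KOH.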

Escherichia coli [20] = experiment: as §1; format: functional; remark: listed apart in the source
Klebsiella pneumoniae [21] = experiment: as §3; format: functional; remark: listed apart in the source
Pseudomonas aeruginosa [22] = experiment: as §6; format: functional; remark: listed apart in the source
Providencia rettgeri [23] = experiment: as §7; format: functional; remark: listed apart in the source
Streptococcus pyogenes [24] = experiment: as §9; format: functional; remark: listed apart in the source
Staphylococcus aureus [25] = experiment: as §12; format: functional; remark: listed apart in the source
Staphylococcus aureus [26] = experiment: as §10; format: functional; remark: listed apart in the source
Streptococcus pneumoniae [27] = experiment: as §13; format: functional; remark: listed apart in the source
Enterococcus faecalis [28] = experiment: as §8; format: functional; remark: listed apart in the source

| Compound | MIC (Escherichia coli [1]) [mg/L] | MIC (Enterobacter cloacae) [mg/L] | Min concentration [2] [µg/mL] | MIC (Klebsiella pneumoniae [3]) [mg/L] | ED50 (Mus musculus [4]) [mg/kg] | ED50 (Mus musculus [5]) [mg/kg] | ED50 (Mus musculus [6]) [mg/kg] | ED50 (Mus musculus [7]) [mg/kg] | ED50 (Mus musculus [8]) [mg/kg] | MIC (Pseudomonas aeruginosa [9]) [mg/L] | MIC (Providencia rettgeri [10]) [mg/L] | MIC (Enterococcus faecalis [11]) [mg/L] | MIC (Streptococcus pyogenes [12]) [mg/L] | MIC (Staphylococcus aureus [13]) [mg/L] | ED50 (Mus musculus [14]) [mg/kg] | MIC (Escherichia coli [15]) [mg/L] | MIC (Staphylococcus aureus [16]) [mg/L] | MIC (Streptococcus pneumoniae [17]) [mg/L] | further results |
| --- | --- | --- | --- | --- | --- | --- | --- | --- | --- | --- | --- | --- | --- | --- | --- | --- | --- | --- | --- |
| CC1COc2c(N3CCN(C)CC3)c(F)cc3c(=O)c(C(=O)O)cn1c23 (centres undefined) [OFLOXACIN] | 0.1 (≈ 0.277 µM) | 0.1 (≈ 0.277 µM) | 5 | 0.1 (≈ 0.277 µM) | 2 | 0.8 | 11 | 5 | 68 | 0.4 (≈ 1.11 µM) | 0.2 (≈ 0.553 µM) | 0.8 (≈ 2.21 µM) | 0.8 (≈ 2.21 µM) | 0.1 (≈ 0.277 µM) | 38 |  |  |  |  |
| CCn1cc(C(=O)O)c(=O)c2cc(F)c(N3CCNCC3)nc21 [ENOXACIN] | 0.2 (≈ 0.624 µM) | 0.2 (≈ 0.624 µM) | 5 | 0.2 (≈ 0.624 µM) | 3 | 2 | 12 | 10 | > 200 | 1.6 (≈ 4.99 µM) | 0.1 (≈ 0.312 µM) | 3.1 (≈ 9.68 µM) | 12.5 (≈ 39 µM) | 0.4 (≈ 1.25 µM) | > 100 | 0.1 (≈ 0.312 µM) | 1.6 (≈ 4.99 µM) |  |  |
| CCn1cc(C(=O)O)c(=O)c2cc(F)c(N3CCC(CNC)C3)c(F)c21 (centres undefined) | 0.4 (≈ 1.09 µM) | 0.4 (≈ 1.09 µM) | 0.5 | 0.8 (≈ 2.19 µM) | 6.9 | 1.9 |  |  | 37 | 1.6 (≈ 4.38 µM) | 0.8 (≈ 2.19 µM) | 0.1 (≈ 0.274 µM) | 0.1 (≈ 0.274 µM) | 0.1 (≈ 0.274 µM) | 11 | 0.2 (≈ 0.547 µM) | 0.2 (≈ 0.547 µM) | 0.1 (≈ 0.274 µM) |  |
| CCn1cc(C(=O)O)c(=O)c2cc(F)c(N3CCNCC3)cc21 [NORFLOXACIN] |  | 0.1 (≈ 0.313 µM) |  |  | 4 | 1 | 23 | 15 | 150 |  |  |  |  |  | > 100 |  |  |  | MIC (Escherichia coli [18]): 0.1 mg/L (≈ 0.313 µM); MIC (Escherichia coli [19]): 1 mg/L (≈ 3.13 µM); MIC (Escherichia coli [20]): 0.025 mg/L (≈ 0.0783 µM); MIC (Klebsiella pneumoniae [21]): 0.05 mg/L (≈ 0.157 µM); MIC (Pseudomonas aeruginosa [22]): 0.2 mg/L (≈ 0.626 µM); MIC (Providencia rettgeri [23]): 0.025 mg/L (≈ 0.0783 µM); MIC (Streptococcus pyogenes [24]): 0.8 mg/L (≈ 2.51 µM); MIC (Staphylococcus aureus [25]): 0.8 mg/L (≈ 2.51 µM); MIC (Staphylococcus aureus [26]): 0.05 mg/L (≈ 0.157 µM); MIC (Streptococcus pneumoniae [27]): 1.6 mg/L (≈ 5.01 µM); MIC (Enterococcus faecalis [28]): 1.6 mg/L (≈ 5.01 µM) |
| CNn1cc(C(=O)O)c(=O)c2cc(F)c(N3CCN(C)CC3)cc21 [AMIFLOXACIN] | 0.1 (≈ 0.299 µM) |  |  | 0.2 (≈ 0.598 µM) | 4.5 | 1 |  |  | > 100 | 0.8 (≈ 2.39 µM) | 0.2 (≈ 0.598 µM) | 3.1 (≈ 9.27 µM) | 12.5 (≈ 37.4 µM) | 0.4 (≈ 1.2 µM) | > 25 | 0.025 (≈ 0.0748 µM) | 1.6 (≈ 4.79 µM) | 12.5 (≈ 37.4 µM) |  |
| CCNCC1CCN(c2c(F)cc3c(=O)c(C(=O)O)cn(CC)c3c2F)C1 (centres undefined) [MERAFLOXACIN] | 0.1 (≈ 0.264 µM) | 0.2 (≈ 0.527 µM) | 2.5 | 0.2 (≈ 0.527 µM) | 12 | 1.7 | 2.8 | 1.6 | 20 | 1.6 (≈ 4.22 µM) | 0.4 (≈ 1.05 µM) | 0.1 (≈ 0.264 µM) | 0.1 (≈ 0.264 µM) | 0.05 (≈ 0.132 µM) | 4.4 | 0.1 (≈ 0.264 µM) | 0.1 (≈ 0.264 µM) | 0.1 (≈ 0.264 µM) |  |
| CCNCC1CCN(c2cc3c(cc2F)c(=O)c(C(=O)O)cn3CC)C1 (centres undefined) | 0.1 (≈ 0.277 µM) | 0.2 (≈ 0.553 µM) | 2.5 | 0.4 (≈ 1.11 µM) | > 100 | 15 | 35 | 3 |  | 1.6 (≈ 4.43 µM) | 1.6 (≈ 4.43 µM) | 0.2 (≈ 0.553 µM) | 0.1 (≈ 0.277 µM) | 0.05 (≈ 0.138 µM) |  | 0.1 (≈ 0.277 µM) | 0.2 (≈ 0.553 µM) | 0.2 (≈ 0.553 µM) |  |
